The record followed here is ChEMBL document CHEMBL4130441, “Mortiamides A-D, Cyclic Heptapeptides from a Novel Mortierella sp. Obtained from Frobisher Bay” (J Nat Prod, 2017).

Active and inactive are the calls of the source. No cut-off for these calls is given here. Where a SMILES comes first, the peptide text is derived from it.

The subject of one series is BJ. As to the kind of experiment: Cytotoxicity against human BJ cells assessed as decrease in cell viability at 128 ug/ml after 24 hrs by Alamar blue assay. Format: cell-based. In outline:
(§1)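 Cells treated in 96-well culture plates in triplicate at 128 μg/mL. Viability measured 24 h after treatment with the redox dye Alamar Blue. Fluorescence read at 560/12 nm excitation and 590 nm emission, at time zero and 4 h after dye addition.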
For orientation: Resazurin is reduced to fluorescent resorufin, in cell work by metabolically active cells.

For a further series, the system named is Keratinocyte. As to the kind of experiment: Cytotoxicity against human epidermal keratinocytes assessed as decrease in cell viability at 128 ug/ml after 24 hrs by Alamar blue assay. In outline: as §1
A further series is filed under the species Homo sapiens. The series can be described thus: Cytotoxicity against human HTB-26 cells assessed as decrease in cell viability at 128 ug/ml after 24 hrs by Alamar blue assay. Type of series: functional, cell-based. The method, boiled down: as §1
Another series concerns MCF7. As to the kind of experiment: Cytotoxicity against human MCF7 cells assessed as decrease in cell viability at 128 ug/ml after 24 hrs by Alamar blue assay. Format: functional, cell-based. In outline: as §1
The next series has as its system Staphylococcus aureus. The series can be described thus: Antimicrobial activity against methicillin-resistant Staphylococcus aureus ATCC 33591 at 128 ug/ml after 22 hrs by micro broth dilution assay. Format: functional, organism-based. The method, boiled down:
(§2)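 CLSI 96-well microbroth dilution, triplicate; tested at 128 μg/mL; strains MRSA ATCC 33591 and VRE E. faecium EF379; optical density read at time zero and after 22 h incubation to give growth inhibition.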
In general terms: Broth dilution looks for growth in wells or tubes with falling amounts of substance.

A further series relates to Enterococcus faecium. The series can be described thus: Antimicrobial activity against vancomycin-resistant Enterococcus faecium EF379 at 128 ug/ml after 22 hrs by micro broth dilution assay. Type of series: functional, organism-based. The method, boiled down:
as §2

The test system of the next series is Staphylococcus warneri. The series can be described thus: Antimicrobial activity against Staphylococcus warneri ATCC 17917 at 128 ug/ml after 22 hrs by micro broth dilution assay. Type of series: functional, organism-based. The method, boiled down: (§3)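 CLSI-standard 96-well broth microdilution, run in triplicate. Test concentration 128 μg/mL. Optical density read at time zero and at the final time point; growth inhibition calculated from the change after 22 h incubation.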

The subject of another series is Pseudomonas aeruginosa. The series can be described thus: Antimicrobial activity against Pseudomonas aeruginosa ATCC 14210 at 128 ug/ml after 22 hrs by micro broth dilution assay. Type of series: functional, organism-based. In outline:
as §3

The subject of a further series is Candida albicans. As to the kind of experiment: Antimicrobial activity against Candida albicans ATCC 14035 at 128 ug/ml after 22 hrs by micro broth dilution assay. Format: functional, organism-based. The method, boiled down: as §3

Turning to `CC[C@@H](C)[C@H]1NC(=O)[C@H](Cc2ccccc2)NC(=O)[C@@H]([C@H](C)CC)NC(=O)[C@@H](C(C)C)NC(=O)[C@@H]([C@H](C)CC)NC(=O)[C@H]([C@@H](C)CC)NC(=O)[C@@H](C)NC1=O`, the Activity entry with BJ and in the series with Keratinocyte was “Non-Toxic” throughout. Also, the outcome in the series listed under Homo sapiens, with MCF7, with Staphylococcus aureus, with Enterococcus faecium, in the series with Staphylococcus warneri and in the series with Pseudomonas aeruginosa was inactive. Moreover, the result with Candida albicans was inactive.
For the molecule `CC(C)[C@H]1NC(=O)[C@H](Cc2ccccc2)NC(=O)[C@@H](C(C)C)NC(=O)[C@@H](C(C)C)NC(=O)[C@@H](C(C)C)NC(=O)[C@H](Cc2ccccc2)NC(=O)[C@@H](Cc2ccccc2)NC1=O` (HELM PEPTIDE1{F.[dV].[dF].F.[dV].[dV].[dV]}$PEPTIDE1,PEPTIDE1,1:R1-7:R2$$$V2.0), the Activity entry in the series with BJ and with Keratinocyte was “Non-Toxic” throughout. Besides, the outcome in the series listed under Homo sapiens, with MCF7, in the series with Staphylococcus aureus, in the series on Enterococcus faecium, with Staphylococcus warneri and with Pseudomonas aeruginosa was inactive. Further, the outcome in the series with Candida albicans was inactive.
For the molecule `CC[C@@H](C)[C@H]1NC(=O)[C@@H](C)NC(=O)[C@H](Cc2ccccc2)NC(=O)[C@@H](CC(C)C)NC(=O)[C@@H](C(C)C)NC(=O)[C@H](Cc2ccccc2)NC(=O)[C@@H]([C@H](C)CC)NC1=O` (HELM PEPTIDE1{F.[dA].[dI].[dI].F.[dV].[dL]}$PEPTIDE1,PEPTIDE1,1:R1-7:R2$$$V2.0), the Activity result in the series on BJ and in the series on Keratinocyte was “Non-Toxic” throughout. In addition, the result in the series filed under Homo sapiens, with MCF7, in the series with Staphylococcus aureus, in the series with Enterococcus faecium, with Staphylococcus warneri and in the series on Pseudomonas aeruginosa was inactive. The outcome in the series on Candida albicans was inactive.
Consider `CC(C)C[C@@H]1NC(=O)[C@@H](C(C)C)NC(=O)[C@@H](C(C)C)NC(=O)[C@@H](C(C)C)NC(=O)[C@H](Cc2ccccc2)NC(=O)[C@@H](Cc2ccccc2)NC(=O)[C@@H](C(C)C)NC1=O` (HELM PEPTIDE1{F.[dV].[dV].[dV].L.[dV].[dF]}$PEPTIDE1,PEPTIDE1,1:R1-7:R2$$$V2.0), for which the Activity entry in the series with BJ and in the series on Keratinocyte was “Non-Toxic” in each case. Besides, the outcome in the series listed under Homo sapiens, in the series with MCF7, with Staphylococcus aureus, in the series with Enterococcus faecium, with Staphylococcus warneri and in the series with Pseudomonas aeruginosa was inactive. Also, the result in the series with Candida albicans was inactive.
